From ChEMBL document CHEMBL4673404, “Covalent Inhibition of Wild-Type HIV-1 Reverse Transcriptase Using a Fluorosulfate Warhead” (ACS Med Chem Lett, 2021)

Experiments:
[1] = biological target: T1, Human immunodeficiency virus type 1 reverse transcriptase (Human immunodeficiency virus 1, UniProt Q72547); experiment: Inhibition of recombinant wild type HIV-1 reverse transcriptase using poly(rA)350/oligo(dT)16 as template/primer preincubated for 1 hr followed by substrate addition measured after 30 mins by pico-green reagent based fluorescence analysis
How it was run: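 Recombinant wild-type HIV-1 RT preincubated 1 h with inhibitor or DMSO. Substrate of r(A)350 template and d(T)16 primer then added, 30 min at room temperature. Quenched with EDTA, product detected with PicoGreen by fluorescence (ex 485/em 520 nm). Triplicate runs, normalized to DMSO controls to give IC50.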

[2] = Cytotoxicity against human MT2 cells assessed as cell growth inhibition after 5 days by MTT assay; assay type: cell-based; settings: time 5 day
How it was run: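 Human MT-2 T-cells were used in the same assay as the HIV-1 IIIB infection-protection test. CC50 was taken as the concentration inhibiting MT-2 cell growth by 50%, with measurements in triplicate.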

[3] = biological target: T1, Human immunodeficiency virus type 1 reverse transcriptase; experiment: Covalent inhibition of recombinant wild type HIV-1 reverse transcriptase using poly(rA)350/oligo(dT)16 as template/primer preincubated followed by substrate addition measured after 30 mins by pico-green reagent based fluorescence analysis
[4] = biological target: T1, Human immunodeficiency virus type 1 reverse transcriptase; experiment: Covalent inhibition of recombinant wild type HIV-1 reverse transcriptase using poly(rA)350/oligo(dT)16 as template/primer preincubated followed by substrate addition measured after 48 hrs by pico-green reagent based fluorescence analysis
How it was run: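 Recombinant WT HIV-1 RT preincubated with inhibitor or DMSO control (1 h for line 3, 48 h for line 4). Substrate solution with r(A)350 template and d(T)16 primer then added, reacted 30 min at room temperature, and quenched with EDTA. Product quantified with PicoGreen by fluorescence (ex 485, em 520 nm). Triplicate runs, normalized to DMSO controls to give IC50.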

[5] = Covalent inhibition of HIV-1 reverse transcriptase Tyr181Cys mutant; design: species or system Human immunodeficiency virus 1

| SMILES | IC50 [1] [µM] | CC50 at 120 h [2] [µM] | IC50 [3] [µM] | IC50 [4] [µM] | IC50 [5] [µM] |
| --- | --- | --- | --- | --- | --- |
| N#C/C=C/c1cc(Cl)cc(Oc2ccc(Cl)cc2OCCn2ccc(=O)[nH]c2=O)c1 | 0.003 | 10 |  |  |  |
| N#Cc1cc(Cl)cc(Oc2cc(OS(=O)(=O)F)ccc2OCCn2ccc(=O)[nH]c2=O)c1 |  | 100 |  |  |  |
| Cn1c(=O)ccn(CCOc2cc(OS(=O)(=O)F)ccc2Oc2cc(Cl)cc(C#N)c2)c1=O |  | 40 | 0.246 |  |  |
| N#Cc1cc(Cl)cc(Oc2ccc(S(=O)(=O)F)cc2OCCn2ccc(=O)[nH]c2=O)c1 |  | 90 | 5 |  |  |
| N#Cc1cc(Cl)cc(Oc2ccc(OS(=O)(=O)F)cc2OCCn2ccc(=O)[nH]c2=O)c1 |  | 66 | 0.103 | 0.163 | 0.045 |
| N#Cc1ccc2c(Oc3ccc(OS(=O)(=O)F)cc3OCCn3ccc(=O)[nH]c3=O)cc(Cl)cc2c1 |  | 15 | 0.0147 |  |  |
| N#Cc1cc(Cl)cc(Oc2cc(OS(=O)(=O)F)ccc2Cl)c1 |  | 78 | 0.833 |  |  |
| N#Cc1cc2c(Oc3ccc(OS(=O)(=O)F)cc3OCCn3ccc(=O)[nH]c3=O)cc(Cl)cn2c1 |  | 26 | 0.0424 |  | 0.041 |
| N#C/C=C/c1cc(Cl)cc(Oc2ccc(OS(=O)(=O)F)cc2OCCn2ccc(=O)[nH]c2=O)c1 |  | 45 | 0.119 |  |  |
| N#C/C=C/c1cc(F)cc(Oc2ccc(OS(=O)(=O)F)cc2OCCn2ccc(=O)[nH]c2=O)c1 |  | 42 | 0.15 |  |  |
| Cn1c(=O)ccn(CCOc2cc(OS(=O)(=O)F)ccc2Oc2cccn3cc(C#N)cc23)c1=O |  | 75 | 0.164 | 1.11 | 0.202 |
| N#Cc1cc(Cl)cc(Oc2ccc(OS(=O)(=O)F)cc2Cl)c1 |  | 50 | 4.9 |  |  |
| N#Cc1ccc2c(Oc3ccc(OS(=O)(=O)F)cc3OCCn3ccc(=O)[nH]c3=O)cccc2c1 |  | 62 | 0.0823 |  |  |
| N#Cc1cc2c(Oc3ccc(OS(=O)(=O)F)cc3OCCn3ccc(=O)[nH]c3=O)cc(F)cn2c1 |  | 55 | 0.064 | 0.429 | 0.063 |
| Cn1c(=O)ccn(CCOc2cc(S(=O)(=O)F)ccc2Oc2cc(Cl)cc(C#N)c2)c1=O |  | 60 | 0.375 |  |  |
| Cc1ccnc2c1NC(=O)c1cccnc1N2C1CC1 [NEVIRAPINE] |  | > 100 |  |  |  |
| Cc1cc(/C=C/C#N)cc(C)c1Nc1ccnc(Nc2ccc(C#N)cc2)n1 [RILPIVIRINE] |  | 8 | 0.038 |  |  |
